Measurements collected from several papers.
Target: Mu-type opioid receptor (OPRM1, Homo sapiens, UniProt P35372)

SMILES | effect on | mode | technique | setting | endpoint | result
CC(CCc1ccccc1)NC(C)C(O)c1ccc(O)cc1 (stereo not drawn) | ligand displacement | – | radioligand | – | IC50 | 9950 nM
c1ccc([C@]2(CCN[C@H]3CCOc4ccccc43)CCOC3(CCCC3)C2)nc1 | cAMP | agonist | luciferase | – | EC50 | 1.6 nM
Cc1cc(O)cc(C)c1C[C@H](N)C(=O)N1Cc2ccccc2C[C@H]1C(=O)NCC(=O)NC(c1ccccc1)c1ccccc1 | ligand displacement | – | radioligand | cell membranes | Ki | 1.71 nM
CC(NCCc1ccc(O)cc1)C(O)c1ccc(O)cc1 (stereo not drawn) | ligand displacement | – | – | – | IC50 | 9180 nM
Cc1cc(O)cc(C)c1C[C@H](N)C(=O)N1Cc2ccccc2C[C@@H]1C(=O)NCC(=O)NCc1ccccc1 | ligand displacement | – | radioligand | cell membranes | Ki | 0.068 nM
CCCCCCCCC[C@@H]1CC(=O)NCC(=O)N[C@H](Cc2ccc(O)cc2)C(=O)NCC(=O)N[C@@H](Cc2ccccc2)C(=O)O1 | ligand displacement | – | radioligand | – | Ki | 6400 nM
COc1cc(-c2cnc3c(c2)C[C@@]2(OCCCc4ccccc4)[C@H]4Cc5ccc(O)c6c5[C@@]2(CCN4CC2CC2)[C@H]3O6)ccn1 | cell-free assay | – | – | – | Ki | < 10 nM
CC(CCc1ccc(O)cc1)NCCc1ccc(O)c(O)c1 (stereo not drawn) | ligand displacement | – | radioligand | – | IC50 | 1660 nM
Oc1ccc2c3c1O[C@H]1c4ncc(-c5ccccc5)cc4C[C@@]4(OCCCc5cccnc5)[C@@H](C2)N(CC2CC2)CC[C@]314 | cell-free assay | – | – | – | Ki | 3.96 nM
Cc1cc(O)cc(C)c1C[C@H](N)C(=O)N1Cc2ccccc2C[C@H]1C(=O)NCC(=O)NCc1ccc([N+](=O)[O-])cc1 | ligand displacement | – | radioligand | cell membranes | Ki | 4.5 nM
Cc1cccc(C)c1-c1cnc2c(c1)C[C@@]1(OCCCc3ccccc3)[C@H]3Cc4ccc(O)c5c4[C@@]1(CCN3CC1CC1)[C@H]2O5 | cell-free assay | – | – | – | Ki | ~200 nM
Clc1ccc(CSc2nnc(-c3ccccn3)n2Cc2ccco2)cc1Cl | β-arrestin recruitment | agonist | imaging | – | EC50 | > 32000 nM
